The data set concerns MS2 coat protein. Nature of the data set: apparent Kd, MS2 coat protein; higher = weaker binding; RNA-MaP array; FMN 200 µM where present. The essentials: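 Binding was read on Illumina sequencing-chip clusters where stalled E. coli RNA polymerase had transcribed each design. A titration of SNAP-549-labelled MS2 coat protein began at 0.7 or 1.5 nM and doubled to 3 µM, once without ligand and once with constant ligand, in 100 mM Tris-HCl pH 7.5, 80 mM KCl, 4 mM MgCl2, BSA, DTT, yeast tRNA and Tween-20. The apparent Kd is the median of filtered per-cluster binding-curve fits, based on green signal normalised to red-channel RNA signal and control-cluster median Fmax.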

Setting [1] is: designed as: OFF switch for flavin mononucleotide, no ligand.
[2] abbreviates: ligand present: flavin mononucleotide, designed as: OFF switch for flavin mononucleotide.
Setting [3] is: designed as: ON switch for flavin mononucleotide, no ligand.
[4] abbreviates: ligand present: flavin mononucleotide, designed as: ON switch for flavin mononucleotide.

Consider “CCGAGAAGGACAGGAUAUGGACAUGAGGAUCACCCAUGUACAUGGGAAUAUAUACUGAAUUUUUACUAGAAGGGUUACAUAAAU”, for which the apparent Kd (commonly the concentration giving half-maximal binding under the conditions of the assay) reads like this: under setting [1], 19.3 nM; under setting [2], 14.9 nM.

As for “UUAGCAACAUGAGGAUCACCCAUGUAGGAUAUCGCUAUUGUAAUCAUGAAACAUGAUUACAAUAGCGAGAAGGACAUAUGCUAU”, the “apparent Kd” value stood at 10.1 nM under setting [1] and 11.7 nM under setting [2].

Regarding “AGCUGUGACGUUACAGUUCCGUUACAUGAGGAUCACCCAUGUCAGGAUAUAUGCACUCUUGAAUCAUAGAAGGGACAGAGGUGG”, the “apparent Kd” value under setting [1] was 161 nM and the “apparent Kd” value under setting [2] came out at 157 nM.

“UGGUGAAAUGUAGGAUAUGGAAAUAAAUUUUAACCAGAAGGACAUGAGGAUCACCCAUGUGAUAGAGAAUUAAUAAUAGCUCCU”: the “apparent Kd” value under setting [1] is 26.9 nM and the “apparent Kd” value under setting [2] is 31.3 nM.

For the sequence “GUGGUCUGACAUGAGGAUCACCCAUGUGGAAUAAAUACGGGUUAGGAUAUCUUGAGGAUCACCCAAGAGAAGGGAUCGAUUGUU”, the “apparent Kd” value under setting [3] was 52.8 nM and the “apparent Kd” value under setting [4] came to 45 nM.

In the case of “AACAUCGCAGGAUAUUCGUGCUCAGACAUGAGGAUCACCCAUGUUUGGUGGGUUGGAGAAGGAGAAGGGCGAUGGA”, the “apparent Kd” value runs as follows: under setting [1], 103 nM; under setting [2], 137 nM.

In the case of “UGUAUACAUGAGGAUCACCCAUGUCAACGUAGUCGAGGAUAUGGGCAGCCGUGAGGCGUACUAGAAGGCGAAGAGG”, the “apparent Kd” value reads like this: under setting [3], 337 nM; under setting [4], 110 nM.

Consider “AAUAUGUUGCAGAAGGUUAUAUUUUUUUAGUACCUCAUUACAUGAGGAUCACCCAUGUAAAUGAUGAAGGAUAUGCAAUAUAUU”, for which the “apparent Kd” value reads like this: under setting [1], 19.3 nM; under setting [2], 16.4 nM.

Turning to “ACAUGAUAUGUAGGAUAUCACAUUAAUUGUUUUAUAAUUGUAAUUUGGAUUUGAGAAGGACAUUUACAUGAGGAUCACCCAUGU”, the “apparent Kd” value amounted to 15.9 nM under setting [1] and 12.1 nM under setting [2].

“AAUUGGAACUAAGGAUAUCUGUAUUUUGUUGAAACAUGAGGAUCACCCAUGUUCAUGAAAUUAUAGGAGAAGGUAGAUCCAUAA”: the “apparent Kd” value was determined as 5 nM under setting [3] and 4.6 nM under setting [4].

On to “GCAUCCAAUGUGAGGAUAUACCUCUGGAUACAGAGGUAGAAGGCACAUGAGGAUCACCCAUGUUACUAGGAUGC”, for which the “apparent Kd” value under setting [1] is 20.8 nM and the “apparent Kd” value under setting [2] was determined as 44.4 nM.

“GUCCUCUCUGAGGAUAUUAUCUGGUUCGAUUGAUAAGAAGGCAGUACAUGAGGAUCACCCAUGUGGGUCGUCUG”: the “apparent Kd” value was found to be 31 nM under setting [1] and 83.7 nM under setting [2].

For “GGGUACAUGGGAGGAUAUGGGAUGAUAACAUGAGGAUCACCCAUGUUAAAGAUGCCGAGAGGCAACUAGAAGGCCCAUGUACCG”, the “apparent Kd” value by setting is: under setting [3], 440 nM; under setting [4], 59.2 nM.

As to “GUAGCAUACCGAGGAUAUUCAUAUUACAUGAGGAUCACCCAUGUUAUAGGUCGAUUACGACCUUGGGAGAAGGCGGAAUGCUAC”, the “apparent Kd” value amounted to 30.9 nM under setting [3] and 13.2 nM under setting [4].

Turning to “GAUCAACAUGAGGAUCACCCAUGUGAGGAUAUGAUACUAUGUACUUCGGUACAUAGUAUCAGAAGGCAUGUGAA”, the “apparent Kd” value by setting is: under setting [1], 78.1 nM; under setting [2], 111 nM.

For the sequence “UCAUGAUGGAAGAAGGGAGUCGUGCAUAACAACUCAGGAUAUUUCACAUGAGGAUCACCCAUGUCGAAGUAACAAUGUUGAUUA”, the “apparent Kd” value came to 15.9 nM under setting [1] and 28 nM under setting [2].

Regarding “CAGGUAGACUGAGGAUAUACACUAAACAGCUAGUCUAUCUAGCUGGUCACAUGAGGAUCACCCAUGUAGAAGGCAGUCUGCCUG”, the “apparent Kd” value is, setting by setting: under setting [1], 17.8 nM; under setting [2], 35.9 nM.

Take “AUUUGCGAAUCAGGAUAUGGACCAGCACAUGAGGAUCACCCAUGUCUGCCGGCGAGCCGGCUAGGCCAGAAGGGAUGUGCUCAA”: the “apparent Kd” value runs as follows: under setting [3], 87 nM; under setting [4], 18.2 nM.

“AGCUAGUCAGGAUAUACGAACAUGUCAAAAGACGAGAACGGACAUGAGGAUCACCCAUGUAGAAGGGACUAGCA”: the “apparent Kd” value by setting is: under setting [1], 55 nM; under setting [2], 325 nM.

Regarding “AGUAAGAUGCAGAAGGUGUUAGCUAGAGCUACGACAUGAGGAUCACCCAUGUACUAAAACCCGUACAAGGAUAUGCAUCUUACA”, the “apparent Kd” value amounted to 8.17 nM under setting [3] and 6.47 nM under setting [4].

The values are drawn from the EternaBench riboswitch data.
